B2AR ag = agonists of human beta-2 adrenergic receptor inducing internalization; Am2.2-beta2AR cells, FAP receptor internalization, flow cytometry; response, % (no concentration beside the values); hit rate 0.43% among 340,000;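 active = response above a set limit, near 3 SD of response in nonfluorescent compounds, cut at about 42% in these data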
Lipid droplet = modulators of hepatic lipid droplet formation. AML12 mouse hepatocytes, oleate lipid droplets, BODIPY imaging. AID 1656. hit rate 0.4% among 240,000. inhibition, % at 6.5 µM;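 active = lipid droplet intensity inhibited by at least 50%, with more than 500 cells counted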
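Test system: AML12 mouse liver cells; schedule: overnight exposure; technique: high-content imaging of BODIPY-stained droplets and DAPI nuclei; read-out: % inhibition of corrected integrated BODIPY droplet signal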
TAG inh = inhibitors of triacylglycerol accumulation | AID 651582 | hit rate 0.66% among 230,000 | inhibition, % at 12.5 µM | H9c2 cells, Nile Red lipid (TAG) fluorescence; cells loaded with 200 µM oleic acid;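 active = pattern-corrected inhibition of lipid staining of at least 50% with the nuclear-stain viability signal not falling by more than 50%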;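 note: 0% = DMSO wells and 100% = triacsin C control wells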
Arrestin-AP2 inh = inhibitors of human beta-arrestin and AP2 interaction; hit rate 0.31% among 340,000; AID 504490; inhibition, % at 10 µM; FITC-arrestin peptide / GST-AP2 beads, flow cytometry; AP2 beta2 appendage carries R879A mutation;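 active = inhibition above a set limit, near 3 SD of compounds lacking own fluorescence, cut at about 54% in these data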;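 note: plate controls were DMSO wells for no effect and 5 µM unlabelled arrestin peptide for full effect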
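System: GST-AP2 R879A glutathione beads. Medium: PBS with 0.05% Tween 20 and 0.1% BSA. Also added: FITC-arrestin peptide, 50 nM. Incubation: 12 min plus 1 h, RT. Measured by: high-throughput flow cytometry of beads, ex 488, em 535 nm. Evaluation: percent drop in bead-associated FITC signal.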
NTR1 agonist = NTR1 (human) agonism. P30989. NTR1-U2OS beta-arrestin-GFP spot imaging, agonist mode. hit rate 0.17% among 330,000. activation, % at 20 µM. AID 493036;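 active = activation at or above 40% of the spot to cytoplasm intensity ratio, with at least 20 cells analyzed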;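 note: 0% = DMSO without peptide and 100% = 100 nM NTR1 peptide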
GRK2 aptamer HTS = inhibitors of human GRK2 displacing RNA aptamer; P25098; bead flow cytometry, FAM-aptamer displacement from GRK2; inhibition of aptamer binding, % at 10 µM; hit rate 0.59% among 330,000; AID 488847;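 active = inhibition of aptamer binding above 40%, roughly 3 SD of noise, on plates passing a quality check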;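 note: median bead fluorescence of bound FAM aptamer so fluorescent compounds give negative values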
Target sequence (P25098 whole entry, looked up): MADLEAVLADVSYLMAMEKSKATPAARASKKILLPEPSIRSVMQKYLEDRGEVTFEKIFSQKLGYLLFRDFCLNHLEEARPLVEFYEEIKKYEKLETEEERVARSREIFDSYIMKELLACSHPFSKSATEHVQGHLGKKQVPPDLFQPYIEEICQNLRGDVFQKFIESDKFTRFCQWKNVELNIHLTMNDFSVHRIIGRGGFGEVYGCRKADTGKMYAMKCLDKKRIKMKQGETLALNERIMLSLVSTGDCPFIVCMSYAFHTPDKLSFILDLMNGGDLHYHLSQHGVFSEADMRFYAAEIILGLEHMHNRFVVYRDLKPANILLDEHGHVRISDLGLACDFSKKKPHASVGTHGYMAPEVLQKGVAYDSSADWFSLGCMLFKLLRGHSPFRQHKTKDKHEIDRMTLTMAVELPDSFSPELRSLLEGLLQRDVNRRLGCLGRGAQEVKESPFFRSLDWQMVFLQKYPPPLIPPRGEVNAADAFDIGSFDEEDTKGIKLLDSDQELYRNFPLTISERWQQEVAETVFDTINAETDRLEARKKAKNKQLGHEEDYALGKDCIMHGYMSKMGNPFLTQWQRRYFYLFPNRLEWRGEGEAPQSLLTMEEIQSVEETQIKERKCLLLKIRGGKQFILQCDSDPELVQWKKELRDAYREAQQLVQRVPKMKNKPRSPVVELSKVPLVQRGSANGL
GRK2 CP1 = confirmation of human GRK2 inhibitors displacing RNA aptamer; shares compounds with GRK2 aptamer HTS; bead-bound GRK2, FAM-aptamer displacement, flow cytometry; aptamer displacement, % at 10 µM; hit rate 4% among 2,000; AID 504451;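 active = aptamer displacement above 40%, near three times the noise of non-fluorescent compounds, on plates passing quality checks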;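 note: negative values mostly reflect intrinsic compound fluorescence rather than true enhancement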
FAM quench CP1 = counter-screen for GRK2 aptamer inhibitors: fluorescent aptamer quenchers | fluorescence response (% of DMSO), % at 10 µM | AID 504580 | 2,000 tested, under 10 active | Carboxyfluorescein RNA aptamer on beads, flow cytometry quenching; hits give low values | shares compounds with GRK2 aptamer HTS;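 active = compounds that quench the bead-bound fluorescent RNA probe, cutting fluorescence to under half of the solvent control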;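 note: counterscreen run without GRK2 so only probe quenching by compound is measured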
Active calls of the source: *; · = not tested or not shown. Compounds with a hit are over-represented: about 2% of the library has one in this group of screens.

SMILES | B2AR ag | Lipid droplet | TAG inh | Arrestin-AP2 inh | NTR1 agonist | GRK2 aptamer HTS | GRK2 CP1 | FAM quench CP1
O=C(NCc1ccccc1)c1cccc(NC(=O)c2ccccc2)c1 | -8 | · | 12 | 1 | · | · | 2 | 103
CC(=O)c1ccc(S(=O)(=O)N(CC(=O)NC2CC2)Cc2ccc(F)cc2)cc1 | 1 | · | 15 | 38 | 0 | · | · | ·
CCC(C)(C)NC(=O)C1CCCN(S(=O)(=O)c2ccc3c(c2)CC(C)N3C(=O)C2CC2)C1 (configuration not stated) | -4 | -25 | · | 16 | 0 | 0 | · | ·
COCCN(C(=O)c1ccccc1Oc1ccccc1)c1c(N)n(CC(C)C)c(=O)[nH]c1=O | 2 | · | -8 | 21 | -2 | 41* | 0 | 98
Cc1ccccc1NS(=O)(=O)c1cc(C(=O)Nc2cccc(N(C)S(C)(=O)=O)c2)ccc1C | -11 | · | · | 6 | 0 | 16 | -1 | 101
CCOC(=O)N1CCC(NC(=O)CSCc2nc(-c3ccccc3Cl)oc2C)CC1 | -8 | -1 | · | 7 | 1 | 3 | · | ·
O=C(NCC1CCCN1S(=O)(=O)c1cccs1)c1cccc([N+](=O)[O-])c1 (configuration not stated) | 1 | · | -16 | 2 | 0 | 0 | · | ·
COC(=O)c1cc(-c2cccc([N+](=O)[O-])c2)c2c(=O)n(C)c(=O)n(C)c2n1 | -7 | 0 | · | -7 | 6 | 79* | -1 | 104
COc1ccccc1CNC(=O)COC(=O)c1cc(-c2ccco2)nc2ccccc12 | 0 | 17 | · | -21 | 2 | 49* | 34 | 97
Nc1c(C(=O)CSc2nncn2-c2ccccc2)c(=O)[nH]c(=O)n1C1CC1 | 25 | · | 1 | 6 | 1 | 61* | -1 | 95
C#CCOCCOCCOCCNc1nc(N2CCN(C(=O)CCCCCCCCCCNC(=O)[C@H](CO)n3cc(CCCCCN)nn3)CC2)nc(N2CCN(C(=O)CCCCCCCCCCNC(=O)[C@H](CCCN=C(N)N)n3cc(C[C@@H](C)CC)nn3)CC2)n1 | · | · | · | · | 14 | 0 | · | ·
O=C(CCc1c[nH]c2ccccc12)N1CCN(S(=O)(=O)c2ccc([N+](=O)[O-])cc2)CC1 | · | · | 8 | · | · | · | · | ·
CC(=O)NN1CCc2cc3ccc(C)cc3nc21 | 13 | 18 | · | 8 | -2 | 90* | -10 | 96
COc1c(C)cc(C(=O)C2CCCN(C(=O)c3ccc4cc[nH]c4c3)C2)cc1C (configuration not stated) | -4 | 6 | -2 | 13 | -1 | 1 | · | ·
CN1C2CCC1/C(=C\c1ccc(F)cc1)C(=O)/C2=C/c1ccc(F)cc1 | 1 | 4 | · | 30 | 3 | 1 | · | ·
COc1cc(CNc2ccc(N3CCOCC3)cc2)cc(Br)c1OC | 4 | 6 | 12 | · | 1 | 0 | · | ·
O=C(C[C@H]1C[C@H](C(=O)N2CCOCC2)[C@@]2(CCC3CCCC3)c3[nH]c4cc(-c5ccco5)ccc4c3CCN2C1=O)NCCN1CCOCC1 | 13 | · | 21 | -9 | 3 | 0 | · | ·
CCNc1nc(SCC(=O)Nc2ccc(Cl)c(Cl)c2)nc(N(C)C)n1 | -8 | -14 | -4 | 30 | 8 | 45* | 0 | 105
COc1ccc(S(=O)(=O)N2CCCC2CNC(=O)C(=O)NCc2ccco2)cc1 (configuration not stated) | -4 | · | -8 | -16 | 1 | 1 | · | ·
O=C(Nc1ccc(Cl)c(Cl)c1)C1C2C=CC3(O2)C1C(=O)N(CCN1CCCCC1)C3C(=O)NC1CCCCC1 (configuration not stated) | -5 | -12 | · | 1 | 0 | 0 | · | ·
CCCNC(=O)CSc1nc(-c2cccs2)cc(C(F)(F)F)n1 | -14 | · | 26 | -5 | -3 | 0 | · | ·
Cn1cc(C(=O)c2ccc(Cl)cc2Cl)cc1C(=O)N/N=C(\N)COc1ccccc1 | -3 | -42 | -52 | 1 | -1 | 58* | 0 | 101
O=C(Nn1cnnc1)c1ccc(Cl)cc1[N+](=O)[O-] | 0 | 6 | · | 3 | 0 | 93* | -4 | 101
COC(=O)c1sc(NC(=O)c2ccc3c(c2)OCO3)c(C#N)c1C | 0 | · | -6 | 8 | · | · | · | ·
O=C(NNC(=S)NCc1ccccc1)c1ccc2c(c1)OCO2 | 7 | 12 | -5 | 12 | -1 | 4 | · | ·
CC(NC(=O)CN(c1ccccc1F)S(C)(=O)=O)c1ccccc1 (configuration not stated) | 0 | 9 | 2 | -17 | -1 | 1 | · | ·
